Screens (PubChem)
XiGFP reactiv = X-chromosome reactivation activator; XiGFP mouse fibroblasts, % GFP-positive cells imaging, 3 d; cells co-treated with 5-aza-dC sensitizer; scaled so ellipticine positive control = 100%; activation, % at 7.58 µM; 360,000 tested, 0.055% active; AID 743238;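 active = mean normalized replicate activation at least 10% and every replicate at or above 10%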;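 also: 0% = median of on-plate neutral control wells and 100% = ellipticine 6 µM median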
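System: 68-5-11 XiGFP fibroblast line; Timing: 3 days compound exposure; Compound dosing: one concentration, pinned; Benchmarks: positive control ellipticine, 6 µM final; Buffer or medium: DMEM containing 5-aza-dC.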
Vif imaging = HIV Vif inhibition; HEK293T cells, Vif self-association by quenched fluorescence, imaging, 24 h; inhibition, % at 7.49 µM; 340,000 tested, 0.35% active; AID 602346; in the data active = inhibition above about 50%, passing the limit was not always enough
NPR2 activator = GC-B (human) receptor activation | P20594 | HEK293-GC-B cells, CNP EC30, cGMP TR-FRET; 0% at EC30 CNP, 100% saturating CNP | activation, % at 10 µM | 370,000 tested, 0.11% active;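 active = activation at 10 µM reaching about 35% in either raw or pattern-adjusted values, limit read from the data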
NPR1 activator = GC-A (human) enzyme activation; HEK293 GC-A cells, cGMP TR-FRET, EC30 ANP; 0% at EC30 ANP, 100% saturating ANP; 370,000 tested, 0.14% active; activation, % at 10 µM; in the data active = activation above about 40%
Target sequence (P16066 whole entry, looked up): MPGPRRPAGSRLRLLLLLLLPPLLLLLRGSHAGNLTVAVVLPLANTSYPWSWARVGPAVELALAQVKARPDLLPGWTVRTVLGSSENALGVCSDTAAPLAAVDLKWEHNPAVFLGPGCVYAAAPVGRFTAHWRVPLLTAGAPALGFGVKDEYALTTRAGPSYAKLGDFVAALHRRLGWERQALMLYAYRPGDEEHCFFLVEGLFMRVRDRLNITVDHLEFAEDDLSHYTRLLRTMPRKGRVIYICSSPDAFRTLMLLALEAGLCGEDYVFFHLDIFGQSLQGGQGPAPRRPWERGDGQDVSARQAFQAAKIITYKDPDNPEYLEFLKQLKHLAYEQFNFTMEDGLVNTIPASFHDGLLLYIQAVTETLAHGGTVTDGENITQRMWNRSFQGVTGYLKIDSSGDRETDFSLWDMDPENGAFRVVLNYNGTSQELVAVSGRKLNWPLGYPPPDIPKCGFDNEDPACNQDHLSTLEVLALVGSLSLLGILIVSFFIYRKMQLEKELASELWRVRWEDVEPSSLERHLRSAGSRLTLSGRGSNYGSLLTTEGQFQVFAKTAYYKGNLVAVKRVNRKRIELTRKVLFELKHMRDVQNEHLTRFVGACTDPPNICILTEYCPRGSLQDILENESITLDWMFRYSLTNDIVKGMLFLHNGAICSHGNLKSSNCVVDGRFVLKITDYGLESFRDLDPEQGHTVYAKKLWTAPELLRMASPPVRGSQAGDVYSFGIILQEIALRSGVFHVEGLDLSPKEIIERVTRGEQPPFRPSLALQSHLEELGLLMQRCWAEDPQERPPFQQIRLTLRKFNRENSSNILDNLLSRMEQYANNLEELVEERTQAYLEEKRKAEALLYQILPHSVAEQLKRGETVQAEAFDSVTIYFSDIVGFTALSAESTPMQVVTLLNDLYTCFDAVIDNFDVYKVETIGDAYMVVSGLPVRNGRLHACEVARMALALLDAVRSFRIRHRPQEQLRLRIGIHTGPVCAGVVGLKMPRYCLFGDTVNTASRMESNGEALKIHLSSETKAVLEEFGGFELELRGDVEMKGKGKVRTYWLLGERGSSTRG
Glyco luc inh = N-linked glycosylation inhibition | D54 ERlucT glycosylation luciferase reporter, 24 h; percent of 100 nM tunicamycin response | reporter increase, % at 12.5 µM | 360,000 tested, 0.23% active | AID 588692;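 active = mean luciferase reporter signal, scaled so untreated is 0 and the glycosylation-blocking control 100, at or above a set limit in every replicate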;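 also: luciferase carries N-glycosylation sites so blocking glycosylation raises the light; 0% = median of neutral control wells and 100% = median of 100 nM tunicamycin wells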
CaV13 ICDI inh = Disruptors of the CACNA1D IQ motif to Ca2+-dependent inactivation inhibitor domain association, primary screening, Förster resonance energy transfer in intact living …; HEK cells, CFP/YFP FRET ICDI-IQ, plate reader, 10 min; percent FRET-ratio fall versus neutral wells; AID 743397; 340,000 tested, 0.098% active; inhibition, % at 12.3 µM;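 active = mean replicate inhibition of at least 30% and at least 1% of replicates passing that level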;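 also: 0% = median of the neutral control wells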
Starred values were filed as active, the others as inactive; ? = inconclusive; / = not tested or not shown. The list is not random: actives were taken first. Their share in the collection is about 0.7%.

SMILES	XiGFP reactiv	Vif imaging	NPR2 activator	NPR1 activator	Glyco luc inh	CaV13 ICDI inh
COc1ccc(/C=C/C(=O)c2ccc(Cl)s2)cc1O	/	7.7	-15.7	21.8	28.0*	-6.1
Cc1noc(NS(=O)(=O)c2ccc(NC(=O)CSc3ncccn3)cc2)c1C	0.1	11.4	-3.1	2.1	2.8	8.0
CCCCN(C)C(=O)C(Cc1ccccc1)NS(=O)(=O)c1ccc2c(c1)c(=O)n(C)c(=O)n2C (stereo not drawn)	0.2	-8.7	46.9*	-1.3	-2.0	-5.0
CCc1ccc(S(=O)(=O)Nc2cc3c(cc2C)n(C)c(=O)n3C)cc1	0.1	-25.8	-7.4	-1.5	46.3*	-6.9
CCCOC(=O)CSc1nc(N2CCOCC2)c2c(c1C#N)CC(C)(C)OC2	0.2	-1.4	16.7	5.9	2.3	-1.7
CC(C)NC(=O)N(C)C[C@H]1OCCCC[C@H](C)Oc2ccc(NC(=O)c3ccncc3)cc2C(=O)N([C@H](C)CO)C[C@@H]1C	0.1	/	/	/	/	/
C[C@@H]1CCCCO[C@@H](CN(C)C(=O)c2ccccc2)[C@H](C)CN([C@H](C)CO)C(=O)c2cc(NC(=O)c3ccccc3)ccc2O1	0.0	/	/	/	/	/
CSc1nc2ncc(C(=O)O)c(N)n2n1	0.0	51.1*	2.5	0.7	4.1	4.2
COc1cc(/C=C/C(=O)c2ccc(Cl)s2)cc(OC)c1O	/	0.4	/	/	?	/
N#CCCN1CCN(C(=S)c2ccc(-c3cc(Cl)ccc3Cl)o2)CC1	/	-18.4	96.7*	3.9	-5.8	-3.8
CC1(C)CC(=O)C(C=Nc2cccnc2/N=C/C2=C(O)CC(C)(C)CC2=O)=C(O)C1	0.3	3.4	1.2	3.0	-0.4	129.4*
COc1ccc(Cn2c(=O)[nH]c3cc(C(=O)NC4CCN(Cc5ccccc5)CC4)ccc32)cc1	0.0	/	10.9	4.3	-7.5	-15.1
CC(=O)N(c1ccccc1)c1nc(/C=C/C(=O)Nc2c(C)cc(C)cc2C)cs1	0.1	-1.9	43.2*	40.4*	2.1	-6.0
Cc1noc(C)c1NC(=O)Nc1cccc2c1O[C@H](CN(C)C(=O)Nc1c(C)noc1C)[C@H](C)CN([C@H](C)CO)C2=O	0.0	/	/	/	/	/
COc1cccc(NC(=O)N2CC3(C2)[C@@H](c2ccccc2)[C@@H](CO)N3C(=O)C2CCCC2)c1	0.1	/	/	/	/	/
O=c1[nH]c(=O)c2nc3c4ccccc4c4ccccc4c3nc2[nH]1	0.2	16.0	-6.9	-14.7	95.9*	-5.1
N#C/C(=C/c1ccc(-c2ccc([N+](=O)[O-])cc2)o1)C(=O)Nc1nc(-c2cccs2)cs1	0.0	18.8	-8.5	-8.7	-1.2	-7.7
C[C@H](CO)N1C[C@H](C)[C@@H](CN(C)Cc2ccc(Oc3ccccc3)cc2)Oc2ccc(NC(=O)CCC(F)(F)F)cc2CC1=O	0.3	/	/	/	/	/
Cc1noc(C)c1S(=O)(=O)N(C)C[C@@H]1Oc2ccc(NC(=O)CCCCCC(=O)Nc3ccccc3N)cc2CC(=O)N([C@@H](C)CO)C[C@H]1C	-1.3	/	/	/	/	/
CC(C)NC(=O)N1CC2(C1)[C@H](c1ccccc1)[C@@H](CO)N2Cc1ccccc1	0.3	/	/	/	/	/
Cc1nc(S/C(=C/c2ccc(-c3cc(Cl)ccc3C)o2)C(=O)O)n[nH]1	0.5	51.9*	-5.5	-2.0	1.1	-20.2
CCCCCSc1nc(N2CCOCC2)c2c(c1C#N)CC(C)(C)OC2	/	23.7	47.4*	43.7*	1.8	-3.4
NS(=O)(=O)c1ccc(CCNC(=O)C2CCN(C(=O)Nc3ccccc3)CC2)cc1	0.3	55.0*	1.3	-1.9	0.1	-5.7
COC(=O)c1nn(-c2ccccc2)c(Sc2ccc(C)cc2)c1/C=N/O	/	/	-9.3	56.3*	-4.1	/
COc1ccc(NC(=O)Nc2ccc3c(c2)C(=O)N([C@@H](C)CO)C[C@@H](C)[C@@H](CN(C)C(=O)Nc2c(C)noc2C)OCCCC[C@@H](C)O3)cc1	0.0	/	/	/	/	/
SMILES	XiGFP reactiv	Vif imaging	NPR2 activator	NPR1 activator	Glyco luc inh	CaV13 ICDI inh
Cc1ccc(S(=O)(=O)N[C@@H]2CC[C@@H](CCNC(=O)CN3CCOCC3)O[C@H]2CO)cc1	-0.3	/	/	/	/	/
COc1ccc(S(=O)(=O)Nc2ccc3c(c2)C(=O)N([C@H](C)CO)C[C@@H](C)[C@@H](CN(C)S(=O)(=O)c2ccccc2)O3)cc1	-1.1	/	/	/	/	/
O=C(C[C@H]1CC[C@H](NS(=O)(=O)c2cccc(F)c2)[C@@H](CO)O1)N1CCCCC1	0.7	/	/	/	/	/
NC1=NC(=O)/C(=C\c2ccc(-c3ccc(Cl)cc3)o2)S1	0.0	2.2	38.1*	33.0	2.7	-5.7
COc1cccc(-c2cc(=O)c3cc(NC(=O)c4ccccc4)ccc3[nH]2)c1	-0.1	193.7*	3.4	2.4	18.2	-9.1
O=C(NCc1ccccc1)c1cc(C2CCCN(S(=O)(=O)c3cccc4cccnc34)C2)on1 (stereo not drawn)	0.1	-6.2	2.1	0.2	-3.7	-4.3
Cc1ccc(-c2nnc3n2N=C(c2ccc(Br)cc2)CS3)cc1	0.2	-5.7	0.7	-3.0	-2.4	-3.9
CC=Cc1ccc2n(c1=O)C[C@@H]1[C@@H](CO)[C@H](C(=O)NCc3cc(F)cc(F)c3)[C@H]2N1S(C)(=O)=O (mixture of isomers)	0.1	/	/	/	/	/
Cc1ccc(-c2cc(C(=O)OC3CCOC3=O)c3ccccc3n2)c(C)c1 (stereo not drawn)	0.2	13.5	2.9	9.5	2.1	3.2
CN(C)CCCN1C(=O)c2cc3ccccc3cc2C1=O	0.1	6.8	-1.1	-1.4	1.7	-1.7
Cc1ccnc2nc(C(=O)Nc3cc(Cl)ccc3N3CCOCC3)nn12	/	-5.2	-14.2	-5.3	41.0*	-4.8
C[C@@H](NC(=O)C[C@@H]1CC[C@@H](NC(=O)C2CCC2)[C@H](CO)O1)c1ccccc1	-0.4	/	/	/	/	/
C[C@H](NC(=O)C[C@H]1C=C[C@H](NC(=O)C2CCC2)[C@@H](CO)O1)c1ccccc1	0.1	/	/	/	/	/
CCCCN(C=O)c1c(CC)nc2ccc(C(=O)NCCc3c[nH]c4ccccc34)cn12	0.1	6.5	1.4	-2.0	4.3	-9.2
O=C(Cc1ccccn1)NCC[C@H]1CC[C@@H](NC(=O)Nc2ccccc2)[C@@H](CO)O1	-0.4	/	/	/	/	/
COc1cccc(C2c3[nH]c4ccccc4c3C[C@H]3C(=O)N(c4ccccc4C(=O)N4CCC(C(=O)O)CC4)C(=O)N23)c1 (stereo partly drawn)	/	-5.7	51.4*	37.4	-0.2	/
Cc1noc(C)c1S(=O)(=O)Nc1ccc2c(c1)C(=O)N([C@H](C)CO)C[C@H](C)[C@H](CN(C)S(=O)(=O)c1cn(C)cn1)O2	-0.1	/	/	/	/	/
COc1ccc(C(=O)NC(=C(Cl)Cl)S(=O)(=O)c2ccc(C)cc2)cc1	0.0	6.8	1.4	0.0	27.1*	-6.7
COc1cc(C(=O)NC2CCN(C)CC2)ccc1Nc1ncc2c(n1)N(C1CCCCC1)CCC(=O)N2C	0.6	-4.3	33.8	28.9	51.7*	-3.9
COc1ccc2c(c1)C(=O)N1[C@H]3c4cc(Cl)ccc4OC[C@@H]3[C@H](c3ccccc3)[C@]1(C)C(=O)N2	0.1	-10.8	-7.1	-0.2	38.3*	-5.6
